Results on one compound are retold here after ChEMBL document CHEMBL1781898, “Orally active achiral N-hydroxyformamide inhibitors of ADAM-TS4 (aggrecanase-1) and ADAM-TS5 (aggrecanase-2) for the treatment of osteoarthritis” (Bioorg Med Chem Lett, 2011).

A short description of data set [1]: Absolute bioavailability in rat. Format: ADME, organism-based. The conditions noted are these: in vivo.
Data set [2] in a line: Half life in dog at 1 mg/kg, iv and 1 mg/kg, po. Format: ADME, organism-based, Canis lupus familiaris. The conditions noted are these: in vivo.
Data set [3] is described as follows: Oral bioavailability in mouse. To be noted: in vivo. Format: ADME, organism-based.
Data set [4] in a line: Volume of distribution at steady state in rat at 2 mg/kg, iv and 3 to 10 mg/kg, po. Format: ADME, organism-based. To be noted: in vivo, read-out: Vdss.
Data set [5] can be described thus: Free drug level in rat. To be noted: in vivo. Format: ADME, organism-based.
Data set [6] can be described thus: Half life in rat at 2 mg/kg, iv. Format: ADME, organism-based. Also noted: dose 2 mg/kg, route intravenous. To be noted: in vivo. The gist of the method: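 Rat iv PK: 2 mg/kg iv, n = 2 animals; clearance, half-life and Vdss determined.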
Data set [7] deals with T1, A disintegrin and metalloproteinase with thrombospondin motifs 4 (Homo sapiens, UniProt O75173).
T1 sequence (O75173 whole entry): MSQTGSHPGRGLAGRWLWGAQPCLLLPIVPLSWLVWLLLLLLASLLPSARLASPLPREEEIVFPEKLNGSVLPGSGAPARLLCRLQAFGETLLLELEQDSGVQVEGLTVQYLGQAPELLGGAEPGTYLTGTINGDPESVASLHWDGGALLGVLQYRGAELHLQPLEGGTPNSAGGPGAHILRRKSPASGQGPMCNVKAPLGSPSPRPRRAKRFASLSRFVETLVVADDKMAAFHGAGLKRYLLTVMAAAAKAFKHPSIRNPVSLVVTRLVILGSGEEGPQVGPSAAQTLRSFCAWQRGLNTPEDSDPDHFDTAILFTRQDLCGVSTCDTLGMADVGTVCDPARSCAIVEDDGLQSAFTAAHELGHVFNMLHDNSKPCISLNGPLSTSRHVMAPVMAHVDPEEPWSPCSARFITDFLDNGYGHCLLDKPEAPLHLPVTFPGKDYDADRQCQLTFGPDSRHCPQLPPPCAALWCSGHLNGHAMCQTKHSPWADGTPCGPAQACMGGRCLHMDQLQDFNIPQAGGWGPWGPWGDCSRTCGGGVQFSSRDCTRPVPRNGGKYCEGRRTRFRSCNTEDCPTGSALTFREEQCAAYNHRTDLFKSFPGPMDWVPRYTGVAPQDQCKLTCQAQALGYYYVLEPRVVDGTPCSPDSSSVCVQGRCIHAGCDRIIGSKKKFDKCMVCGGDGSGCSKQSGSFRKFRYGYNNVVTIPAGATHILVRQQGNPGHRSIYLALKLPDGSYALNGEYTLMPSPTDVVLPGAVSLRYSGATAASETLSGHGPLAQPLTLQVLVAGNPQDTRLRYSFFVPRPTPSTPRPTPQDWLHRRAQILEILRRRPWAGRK
Briefly: Inhibition of ADAMTS-4 assessed as substrate cleavage after 16 hrs by fluorescence assay. The gist of the method: (§1)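 Enzyme inhibition IC50s derived from at least six measurements, standard errors normally <5% within an assay; a standard compound run to keep assay-to-assay variability within twofold.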

A short description of data set [8]: Thermodynamic solubility of the compound in phosphate buffer at pH 7.4 after 24 hrs. Format: physicochemical. The conditions noted are these: read-out: Therm_solubility.
The nature of data set [9]: Volume of distribution at steady state in dog at 1 mg/kg, iv and 1 mg/kg, po. Format: ADME, organism-based, Canis lupus familiaris. The conditions noted are these: in vivo, read-out: Vdss.
A short description of data set [10]: Free drug level in dog. Format: ADME, organism-based, Canis lupus familiaris. The conditions noted are these: in vivo.
Data set [11] is described as follows: Lipophilicity, log D of the compound. Format: physicochemical. The conditions noted are these: octanol/water.
For data set [12], the target named is T2, A disintegrin and metalloproteinase with thrombospondin motifs 5 (Homo sapiens, UniProt Q9UNA0).
T2 sequence (Q9UNA0 whole entry): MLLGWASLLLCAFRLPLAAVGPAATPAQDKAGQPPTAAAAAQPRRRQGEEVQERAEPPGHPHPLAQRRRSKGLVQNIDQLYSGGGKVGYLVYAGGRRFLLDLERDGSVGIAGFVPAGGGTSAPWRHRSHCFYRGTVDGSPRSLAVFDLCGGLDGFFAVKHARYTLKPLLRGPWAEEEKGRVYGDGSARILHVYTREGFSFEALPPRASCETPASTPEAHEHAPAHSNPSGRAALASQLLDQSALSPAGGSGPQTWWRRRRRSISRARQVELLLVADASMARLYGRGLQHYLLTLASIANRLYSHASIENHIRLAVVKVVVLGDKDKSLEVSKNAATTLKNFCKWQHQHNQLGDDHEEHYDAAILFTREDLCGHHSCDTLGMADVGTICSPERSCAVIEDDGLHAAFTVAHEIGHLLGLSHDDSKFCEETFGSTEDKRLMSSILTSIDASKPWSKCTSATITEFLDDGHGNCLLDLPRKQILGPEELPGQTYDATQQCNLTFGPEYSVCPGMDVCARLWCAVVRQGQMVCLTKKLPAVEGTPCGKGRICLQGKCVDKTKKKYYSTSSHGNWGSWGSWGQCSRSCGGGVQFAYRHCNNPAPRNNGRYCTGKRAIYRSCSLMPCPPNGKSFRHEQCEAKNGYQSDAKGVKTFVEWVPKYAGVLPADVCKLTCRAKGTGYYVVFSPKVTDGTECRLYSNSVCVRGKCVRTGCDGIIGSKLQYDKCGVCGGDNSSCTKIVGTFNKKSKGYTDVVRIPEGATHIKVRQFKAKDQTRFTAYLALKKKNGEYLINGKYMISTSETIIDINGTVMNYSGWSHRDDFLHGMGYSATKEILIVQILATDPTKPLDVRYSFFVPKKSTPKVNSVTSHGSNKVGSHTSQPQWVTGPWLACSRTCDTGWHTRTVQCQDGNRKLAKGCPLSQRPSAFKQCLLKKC
As to the kind of experiment: Inhibition of ADAMTS-5 assessed as substrate cleavage after 16 hrs by fluorescence assay. The gist of the method:
as §1

The target of a further data set is Cytochrome P450 2C9 (Homo sapiens, UniProt P11712). Briefly: Inhibition of CYP2C9. Format: ADME. The gist of the method:
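Inhibition of cytochrome P450 isoforms 1A2, 2C9, 2C19, 2D6 and 3A4, reported as pIC50.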

Data set [13] can be described thus: Volume of distribution at steady state in mouse. Format: ADME, organism-based. To be noted: in vivo, read-out: Vdss.
Data set [14] can be described thus: Oral bioavailability in dog. Format: ADME, organism-based, Canis lupus familiaris. The conditions noted are these: in vivo.
Data set [15] in a line: Apparent permeability across apical to basolateral side in human Caco2 cells at 10 uM. Format: ADME, cell-based. The conditions noted are these: Caco-2. In general terms: Caco-2 monolayers are a common model of the intestinal barrier.
A short description of data set [16]: Clearance in rat at 2 mg/kg, iv and 3 to 10 mg/kg, po. Format: ADME, organism-based. To be noted: in vivo.
A short description of data set [17]: Free drug level in human. Format: ADME, organism-based. The conditions noted are these: in vivo.
Data set [18] is described as follows: Intrinsic clearance in human hepatocytes measured per million cells. Format: ADME, cell-based, Liver, Hepatocyte. The gist of the method:
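Human hepatocyte metabolism; intrinsic clearance expressed as μL/min/10⁶ cells, reported as mean of six separate experiments.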

Chain of Cytochrome P450 2C9 (P11712 whole entry, canonical isoform): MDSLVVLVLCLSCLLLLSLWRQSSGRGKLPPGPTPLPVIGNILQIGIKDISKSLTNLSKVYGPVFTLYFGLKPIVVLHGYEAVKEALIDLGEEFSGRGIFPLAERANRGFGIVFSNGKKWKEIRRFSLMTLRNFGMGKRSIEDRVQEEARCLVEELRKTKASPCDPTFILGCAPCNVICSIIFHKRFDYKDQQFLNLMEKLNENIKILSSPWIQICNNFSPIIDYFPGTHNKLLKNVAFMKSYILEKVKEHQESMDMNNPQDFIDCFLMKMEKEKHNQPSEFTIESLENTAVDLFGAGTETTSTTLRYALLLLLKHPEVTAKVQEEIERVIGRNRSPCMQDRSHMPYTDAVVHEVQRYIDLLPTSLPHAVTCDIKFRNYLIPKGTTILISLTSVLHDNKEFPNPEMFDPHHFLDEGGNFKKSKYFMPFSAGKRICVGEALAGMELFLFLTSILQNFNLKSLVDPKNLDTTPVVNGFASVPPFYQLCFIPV

For orientation: bioavailability means the share of a dose that reaches the circulation, judged against a reference dose that is usually intravenous. Higher therefore signals good availability. Broadly, the half-life is the time needed for the level to fall by half in the phase considered. Read a high half-life as slow loss. For orientation: fraction unbound means the share of the substance not bound to proteins or other matrix. As a reminder, the IC50 is the concentration needed to halve the response being measured. A word on the logD: it is lipophilicity at a set pH, counting ionised and neutral species. Read a high logD as higher lipophilicity. A word on the Papp A→B: it is the apparent permeability from the apical to the basolateral side of a cell layer. The hepatocyte CLint is the capacity of the preparation to metabolise the compound, expressed as a volume cleared per time. A high value points to faster metabolism. With `Cc1noc(C)c1CCC1CCN(S(=O)(=O)CC2(N(O)C=O)CCOCC2)CC1`, the values for the bioavailability in data set [1], in [3] and in data set [14] were 45%, 54% and 52%, respectively. In addition, the half-life is 19.1 h in [2] and 8.9 h in data set [6]. The figures for the Vd in data set [4], in [9] and in data set [13] were 3 L/kg, 10.9 L/kg and 2.5 L/kg, respectively. Moreover, the fraction unbound in data set [5], in data set [10] and in data set [17] was above 0.5 throughout. For the same compound, the IC50 in data set [7] is 0.026 µM; in data set [12], 0.86 µM. The solubility thermodynamic at 24 h in [8] is above 1000 µM. Moreover, the pH-dependent lipophilicity (logD) in data set [11] is 0.9. Moreover, the “inhibition (INH)” value at Cytochrome P450 2C9 is recorded as “Not Active”. Further, the Papp A→B at 10 µM in data set [15] is 8.3 ×10⁻⁶ cm/s. For the same compound, the clearance in data set [16] was 24 mL/min/kg. The compound also had a hepatocyte CLint in [18] below 2 µL/min/1e6 cells.
